According to ChEMBL document CHEMBL1145054, “Enantioselective syntheses and cytotoxicity of N,O-nucleosides” (J Med Chem, 2003):

Columns and labels:
THP-1 [1] = assay: Cytotoxic concentration required to cause 50% toxicity in THP-1 cell lines at 24 hours; assay type: functional; settings: Homo sapiens, THP-1, 24 h
How it was run: (§1)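 Cells were exposed under optimal culture conditions to 8–512 μM test agent or to control medium for the stated time. Viability was scored by trypan blue exclusion. CC50 is the concentration causing 50% toxicity, determined from two or more experiments.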

MOLT-3 [2] = assay: Cytotoxic concentration required to cause 50% toxicity in Molt-3 cell lines at 24 hours; assay type: functional; settings: Homo sapiens, MOLT-3, 24 h; how it was run: as §1
U-937 [3] = assay: Apoptotic concentration required to cause apoptosis in 50% of U-937 cell lines at 24 hours; assay type: functional, cell-based; settings: Homo sapiens, U-937, 24 h
How it was run: (§2)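 Cells were exposed under optimal culture conditions to 8–512 μM test agent or to control medium for the stated time. They were then stained with acridine orange, and over 600 cells were counted by fluorescence microscopy. Cells counted as apoptotic had uniformly stained nuclei with chromatin condensation and nuclear fragmentation. AC50 is the concentration giving 50% apoptosis, determined from two or more experiments.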

U-937 [4] = assay: Cytotoxic concentration required to cause 50% toxicity in U-937 cell lines at 48 hours; assay type: functional; settings: Homo sapiens, U-937, 48 h; how it was run: as §1
HL-60 [5] = assay: Cytotoxic concentration required to cause 50% toxicity in HL-60 cell lines at 24 hours; assay type: functional; settings: Homo sapiens, HL-60, 24 h; how it was run: as §1
U-937 [6] = assay: Cytotoxic concentration required to cause 50% toxicity in U-937 cell lines at 24 hours; assay type: functional; settings: Homo sapiens, U-937, 24 h; how it was run: as §1
MOLT-3 [7] = assay: Cytotoxic concentration required to cause 50% toxicity in Molt-3 cell lines at 72 hours; assay type: functional; settings: Homo sapiens, MOLT-3, 72 h; how it was run: as §1
U-937 [8] = assay: Apoptotic concentration required to cause apoptosis in 50% of U-937 cell lines at 48 hours; assay type: functional, cell-based; settings: Homo sapiens, U-937, 48 h; how it was run: as §2
U-937 [9] = assay: Cytotoxic concentration required to cause 50% toxicity in U-937 cell lines at 72 hours; assay type: functional; settings: Homo sapiens, U-937, 72 h; how it was run: as §1
HL-60 [10] = assay: Apoptotic concentration required to cause apoptosis in 50% of HL-60 cell lines at 48 hours; assay type: functional, cell-based; settings: Homo sapiens, HL-60, 48 h; how it was run: as §2
MOLT-3 [11] = assay: Apoptotic concentration required to cause apoptosis in 50% of Molt-3 cell lines at 24 hours; assay type: functional, cell-based; settings: Homo sapiens, MOLT-3, 24 h; how it was run: as §2
MOLT-3 [12] = assay: Apoptotic concentration required to cause apoptosis in 50% of Molt-3 cell lines at 72 hours; assay type: functional, cell-based; settings: Homo sapiens, MOLT-3, 72 h; how it was run: as §2
MOLT-3 [13] = assay: Cytotoxic concentration required to cause 50% toxicity in Molt-3 cell lines at 48 hours; assay type: functional; settings: Homo sapiens, MOLT-3, 48 h; how it was run: as §1
U-937 [14] = assay: Apoptotic concentration required to cause apoptosis in 50% of U-937 cell lines at 72 hours; assay type: functional, cell-based; settings: Homo sapiens, U-937, 72 h; how it was run: as §2
HL-60 [15] = assay: Apoptotic concentration required to cause apoptosis in 50% of HL-60 cell lines at 24 hours; assay type: functional, cell-based; settings: Homo sapiens, HL-60, 24 h; how it was run: as §2
HL-60 [16] = assay: Cytotoxic concentration required to cause 50% toxicity in HL-60 cell lines at 48 hours; assay type: functional; settings: Homo sapiens, HL-60, 48 h; how it was run: as §1
MOLT-3 [17] = assay: Apoptotic concentration required to cause apoptosis in 50% of Molt-3 cell lines at 48 hours; assay type: functional, cell-based; settings: Homo sapiens, MOLT-3, 48 h; how it was run: as §2
THP-1 [18] = assay: Apoptotic concentration required to cause apoptosis in 50% of THP-1 cell lines at 24 hours; assay type: functional, cell-based; settings: Homo sapiens, THP-1, 24 h; how it was run: as §2

`O=c1[nH]c(=O)n(C2CCNO2)cc1F` (stereo not drawn) gave a CC50 (THP-1 [1]) of over 1000 µM, a CC50 (MOLT-3 [2]) of over 1000 µM and an AC50 (U-937 [3]) of over 1000 µM. For the same compound, the CC50 (U-937 [4]) was over 1000 µM, the CC50 (HL-60 [5]) was over 1000 µM and the CC50 (U-937 [6]) was over 1000 µM. The CC50 (MOLT-3 [7]) was 366 µM, the AC50 (U-937 [8]) was 123 µM and the CC50 (U-937 [9]) was 687 µM. The AC50 (HL-60 [10]) was over 1000 µM, the AC50 (MOLT-3 [11]) was 329 µM and the AC50 (MOLT-3 [12]) was 13 µM. For the same compound, the CC50 (MOLT-3 [13]) was 806 µM, the AC50 (U-937 [14]) was 3 µM and the AC50 (HL-60 [15]) was over 1000 µM. It also gave a CC50 (HL-60 [16]) of over 1000 µM, an AC50 (MOLT-3 [17]) of 96 µM and an AC50 (THP-1 [18]) of over 1000 µM.
